The subject of series [1] is Staphylococcus aureus. The series can be described thus: Antibacterial activity against methicillin-resistant Staphylococcus aureus NRS382 assessed as inhibition of visible bacterial growth incubated for 18 to 20 hrs by CLSI method. As to conditions: time 18-20 hrs. The class given is functional. The method, boiled down: (§1)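 CLSI broth microdilution. Strains grown aerobically overnight on tryptic soy agar at 37 °C, adjusted to 0.5 McFarland and diluted in cation-adjusted Mueller–Hinton broth to about 5×10^5 CFU/mL. Compounds and control drugs serially diluted across the plate. Incubated aerobically at 37 °C for 18-20 h. MIC is the lowest concentration with no visible growth.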

In series [2] the test system is Staphylococcus aureus. The series can be described thus: Antibacterial activity against methicillin-resistant Staphylococcus aureus NRS384 assessed as inhibition of visible bacterial growth incubated for 18 to 20 hrs by CLSI method. Format: functional. As to conditions: time 18-20 hrs. In short, it runs like this:
as §1

Series [3] relates to Staphylococcus aureus. The series can be described thus: Antibacterial activity against methicillin-resistant Staphylococcus aureus NRS123 assessed as inhibition of visible bacterial growth incubated for 18 to 20 hrs by CLSI method. The class given is functional. As to conditions: time 18-20 hrs. In short, it runs like this: as §1
In series [4] the test system is Staphylococcus aureus. The series can be described thus: Antibacterial activity against methicillin-resistant Staphylococcus aureus NRS385 assessed as inhibition of visible bacterial growth incubated for 18 to 20 hrs by CLSI method. Format: functional. As to conditions: time 18-20 hrs. The method, boiled down: as §1
In series [5] the test system is Staphylococcus aureus. Nature of the series: Antibacterial activity against methicillin-resistant Staphylococcus aureus NRS387 assessed as inhibition of visible bacterial growth incubated for 18 to 20 hrs by CLSI method. Format: functional. Conditions: time 18-20 hrs. In short, it runs like this:
as §1

Series [6] concerns Staphylococcus epidermidis. The series can be described thus: Antibacterial activity against Staphylococcus epidermidis NRS101 assessed as inhibition of visible bacterial growth incubated for 18 to 20 hrs by CLSI method. The class given is functional. As to conditions: time 18-20 hrs. The method, boiled down:
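Broth microdilution per CLSI. Strains grown aerobically overnight on TSA at 37 °C, suspended to 0.5 McFarland, diluted in CAMHB to about 5×10^5 CFU/mL. Agents serially diluted across plate; aerobic incubation 37 °C for 18-20 h. MIC = lowest concentration completely preventing visible growth.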

The next series has as its system Pseudomonas aeruginosa. Nature of the series: Antibacterial activity against Pseudomonas aeruginosa ATCC 27853 assessed as inhibition of visible bacterial growth at 16 ug/ml incubated for 18 to 20 hrs by CLSI method. Format: functional, organism-based. As to conditions: dose 16.0 µg/ml, time 18-20 hrs. The method, boiled down:
as §1

For series [7], the system named is Staphylococcus aureus. Nature of the series: Synergistic antibacterial activity against methicillin-resistant Staphylococcus aureus ATCC 33592 assessed as fractional inhibitory concentration index in presence of daptomycin by checkerboard assay. Format: functional.
Series [8] has as its system Staphylococcus aureus. Nature of the series: Antibacterial activity against methicillin-resistant Staphylococcus aureus ATCC 33592 assessed as reduction in bacterial count at 3 x MIC incubated upto 24 hrs by time kill analysis. The class given is functional. Conditions: time hrs <=24. In short, it runs like this:
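Time-kill assay. […] Samples taken at 0, 2, 4, 8, 12 and 24 h, serially diluted in PBS and plated on tryptic soy agar. Viable CFU/mL counted after 18-20 h at 37 °C.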

Another series deals with J774. Nature of the series: Cytotoxicity against mouse J774 cells assessed as reduction in cell viability at 32 ug/ml incubated for 24 hrs by MTS assay. Format: cell-based. Conditions: j774, 24 h, dose 32 µg/ml.

Molecules are shown by their SMILES. Values after ≈ are worked out from the molar mass of the structure shown. Active and inactive are the calls of the source. The calls are words filed in the database; no cut-off is given here.

With `O=C(Nc1nnc(-c2cccs2)o1)c1ccc(S(=O)(=O)C(F)(F)F)cc1`, the minimal inhibitory concentration (MIC) was 8 µg/mL (≈ 19.8 µM) in the series with Staphylococcus aureus [1]; 4 µg/mL (≈ 9.92 µM) in the series with Staphylococcus aureus [2]; 4 µg/mL (≈ 9.92 µM) in the series on Staphylococcus aureus [3]; 8 µg/mL (≈ 19.8 µM) in the series with Staphylococcus aureus [4]; 4 µg/mL (≈ 9.92 µM) with Staphylococcus aureus [5]; 4 µg/mL (≈ 9.92 µM) in series [6]. Further, the inhibition result in the series with Pseudomonas aeruginosa is “inactive”. In addition, the “fractional inhibitory concentration index (FICI)” value in the series with Staphylococcus aureus [7] came to 0.63. Further, the Activity with Staphylococcus aureus [8] is reported as 1.04 log10CFU/ml; in the series with J774 it was “Non-Toxic”.

The values above are taken from ChEMBL document CHEMBL4715682, “Potent trifluoromethoxy, trifluoromethylsulfonyl, trifluoromethylthio and pentafluorosulfanyl containing (1,3,4-oxadiazol-2-yl)benzamides against drug-resistant Gram-positive bacteria” (RSC Med Chem, 2020).
